In ChEMBL document CHEMBL1287740, “Synthesis and bio-evaluation of alkylaminoaryl phenyl cyclopropyl methanones as antitubercular and antimalarial agents” (Bioorg Med Chem, 2010):
Values after ≈ are worked out from the molar mass of the structure shown. Active and inactive are the calls of the source. The rule behind the calls is not given here.

Assays:
Plasmodium falciparum [1] = experiment: Antimalarial activity against Plasmodium falciparum 3D7 assessed as maturation of schizonts after 24 to 32 hrs by microdilution method; type: functional
Outline: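 P. falciparum 3D7 (chloroquine sensitive); twofold serial dilutions in complete RPMI 1640 from 10 mg/ml DMSO stocks, parasitized RBCs added (final hematocrit 3–4%, 1.0–2.0% parasitaemia, >95% rings). Incubated 24–32 h at 37 °C with 5% CO2. Thin smears stained with 15% Giemsa; schizont maturation scored against controls to give MIC.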

Plasmodium falciparum [2] = experiment: Antimalarial activity against Plasmodium falciparum 3D7 assessed as radiolabeled hypoxanthine uptake after 48 hrs by scintillation counting; type: functional, organism-based; settings: 3D7, 48 h
Outline: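 Chloroquine-sensitive P. falciparum 3D7 asynchronous culture at 0.5% parasitaemia and 1.5% hematocrit, exposed to compounds for 24 h at 37 °C in CO2. Radiolabelled hypoxanthine (0.5 µCi/well) then added and incubation continued 48 h. Cells harvested onto filter paper, and radioactivity counted by scintillation β-counter. IC50 derived from hypoxanthine uptake.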

[3] = Cytotoxicity against african green monkey Vero cells after 72 hrs; type: cell-based; settings: chlorocebus sabaeus
Outline: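 Vero (C1008 monkey kidney) cells grown in MEM + 15% FBS, 5% CO2, 37 °C. Trypsinized cells at 1 × 10^5 cells/ml seeded and allowed to adhere overnight, then exposed to serial compound dilutions for 72 h. Resazurin added and fluorescence read after 4 h.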

[4] = Selectivity index, ratio of CC50 for african green monkey (Cercopithecus aethiops) Vero cells to IC50 for Plasmodium falciparum 3D7; type: functional
Outline: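 Ratio of Vero CC50 (resazurin fluorescence after 72 h exposure) to P. falciparum 3D7 IC50 (radiolabelled hypoxanthine uptake; 24 h compound exposure, then 48 h with label).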

Mycolicibacterium aurum [5] = experiment: Inhibition of type II fatty acid biosynthesis pathway in Mycobacterium aurum at 25 uM after 12 hrs by lacZ reporter assay relative to untreated control; type: functional
Outline: (§1)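 Recombinant M. aurum lacZ reporter strains (kasA promoter or hsp60 promoter) grown in Sauton's medium with kanamycin at 37 °C to 0.5 OD600, diluted to 0.04–0.05 OD, equilibrated 2 h, then treated 12 h at 37 °C (10, 25, 50, 75 µM). Cells sonicated in PBS pH 7.2 and protein normalized by Bradford. β-gal measured with ONPG (4 mg/ml), 30 min at 37 °C, stopped with Na2CO3, OD 410 nm. Triplicates, relative to untreated control.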

Mycolicibacterium aurum [6] = experiment: Inhibition of type II fatty acid biosynthesis pathway in Mycobacterium aurum at 50 uM after 12 hrs by lacZ reporter assay relative to untreated control; type: functional; outline: as §1
Mycolicibacterium aurum [7] = experiment: Inhibition of type II fatty acid biosynthesis pathway in recombinant Mycobacterium aurum carrying hsp60 promoter assessed as beta-galactosidase activity at 10 to 50 uM after 12 hrs by lacZ reporter assay relative to untreated control; type: functional, organism-based; outline: as §1
Mycolicibacterium aurum [8] = experiment: Inhibition of type II fatty acid biosynthesis pathway in recombinant Mycobacterium aurum carrying hsp60 promoter assessed as beta-galactosidase activity at 14 uM after 12 hrs by lacZ reporter assay relative to untreated control; type: functional, organism-based
Mycolicibacterium aurum [9] = experiment: Inhibition of type II fatty acid biosynthesis pathway in Mycobacterium aurum at 10 to 50 uM after 12 hrs by lacZ reporter assay relative to untreated control; type: functional, organism-based; outline: as §1
Mycolicibacterium aurum [10] = experiment: Inhibition of type II fatty acid biosynthesis pathway in Mycobacterium aurum assessed as cell viability at 10 to 50 uM after 12 hrs by lacZ reporter assay relative to untreated control; type: functional, organism-based
Outline: (§2)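 M. aurum (recombinant reporter strains) grown in Sauton's medium with 0.05% Tween-80 and kanamycin to 0.6 OD600, diluted to 0.05 OD. 1 × 10^5 cells inoculated into 5 ml medium with varying compound concentrations, grown 12 h at 37 °C with shaking. Viable cells counted by 10-fold serial dilution plating on nutrient agar-Tween-kanamycin. % inhibition calculated with untreated colony count taken as 100%.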

Mycolicibacterium aurum [11] = experiment: Inhibition of type II fatty acid biosynthesis pathway in recombinant Mycobacterium aurum carrying hsp60 promoter assessed as cell viability at 10 to 50 uM after 12 hrs by lacZ reporter assay relative to untreated control; type: functional, organism-based; outline: as §2
Mycolicibacterium aurum [12] = experiment: Inhibition of type II fatty acid biosynthesis pathway in recombinant Mycobacterium aurum carrying hsp60 promoter assessed as cell viability at 10 uM after 12 hrs by lacZ reporter assay relative to untreated control; type: functional; outline: as §2
Mycolicibacterium aurum [13] = experiment: Inhibition of type II fatty acid biosynthesis pathway in recombinant Mycobacterium aurum carrying hsp60 promoter assessed as cell viability at 25 uM after 12 hrs by lacZ reporter assay relative to untreated control; type: functional; outline: as §2
Mycolicibacterium aurum [14] = experiment: Inhibition of type II fatty acid biosynthesis pathway in recombinant Mycobacterium aurum carrying hsp60 promoter assessed as cell viability at 50 uM after 12 hrs by lacZ reporter assay relative to untreated control; type: functional; outline: as §2
Mycolicibacterium aurum [15] = experiment: Inhibition of type II fatty acid biosynthesis pathway in recombinant Mycobacterium aurum carrying hsp60 promoter assessed as cell viability at 75 uM after 12 hrs by lacZ reporter assay relative to untreated control; type: functional; outline: as §2
[16] = test system: Mycobacterium tuberculosis; experiment: Antimicrobial activity against Mycobacterium tuberculosis H37Rv after 30 days by agar microdilution method; type: functional
Outline: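 Twofold dilutions of compound in DMSO incorporated into Middlebrook 7H10 medium with OADC supplement in slanted tubes, preincubated 37 °C for 24 h, then streaked with H37Rv harvested from L-J medium into 0.85% saline with 0.05% Tween-80 (5 × 10^5 bacilli per tube). Incubated at 37 °C; MIC = lowest concentration giving complete inhibition of colonies versus drug-free control.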

Mycolicibacterium aurum [17] = experiment: Inhibition of type II fatty acid biosynthesis pathway in recombinant Mycobacterium aurum carrying hsp60 promoter assessed as beta-galactosidase activity at 50 to 100 uM after 12 hrs by lacZ reporter assay relative to untreated control; type: functional, organism-based
Mycolicibacterium aurum [18] = experiment: Inhibition of type II fatty acid biosynthesis pathway in Mycobacterium aurum assessed as beta-galactosidase activity at 50 to 100 uM after 12 hrs by lacZ reporter assay relative to untreated control; type: functional, organism-based
Mycolicibacterium aurum [19] = experiment: Inhibition of type II fatty acid biosynthesis pathway in Mycobacterium aurum assessed as growth inhibition by cfu analysis; type: functional; outline: as §2
Mycolicibacterium aurum [20] = experiment: Inhibition of type II fatty acid biosynthesis pathway in Mycobacterium aurum assessed as growth inhibition by lacZ reporter assay; type: functional; outline: as §2

**Q.** Which results are given for `CN(C)CCCNc1ccc(C(=O)/C=C/c2ccc(Cl)cc2)cc1`?
**A.** MIC (Plasmodium falciparum [1]): 1.56 µg/mL (≈ 4.55 µM); IC50 (Plasmodium falciparum [2]): 0.64 µg/mL (≈ 1.87 µM); CC50 at 72 h [3]: 5.92 µg/mL (≈ 17.3 µM); Ratio CC50/IC50 [4]: 9.25; inhibition at 25 µM (Mycolicibacterium aurum [5]): 83.4%; inhibition at 50 µM (Mycolicibacterium aurum [6]): 88.1%; inhibition (Mycolicibacterium aurum [7]): inactive; inhibition (Mycolicibacterium aurum [8]): inactive; inhibition (Mycolicibacterium aurum [9]): Dose-dependent effect; inhibition (Mycolicibacterium aurum [10]): Dose-dependent effect; inhibition (Mycolicibacterium aurum [11]): Dose-dependent effect; inhibition at 10 µM (Mycolicibacterium aurum [12]): 18.8%; inhibition at 25 µM (Mycolicibacterium aurum [13]): 85.4%; inhibition at 50 µM (Mycolicibacterium aurum [14]): 88.7%; inhibition at 75 µM (Mycolicibacterium aurum [15]): 99.6%

**Q.** With `CN(C)CCCNc1ccc(C(=O)C2CC2c2ccc(Cl)cc2)cc1` (stereo unspecified) as the molecule, how does the MIC [16] read?
**A.** The MIC was 6.25 µg/mL (≈ 17.5 µM).

**Q.** And the MIC (Plasmodium falciparum [1])?
**A.** Its MIC is 50 µg/mL (≈ 140 µM).

**Q.** What about the IC50 (Plasmodium falciparum [2]) of the same molecule?
**A.** Its IC50 is 2.86 µg/mL (≈ 8.01 µM).

**Q.** And the CC50 at 72 h [3]?
**A.** The CC50 at 72 h was 15.8 µg/mL (≈ 44.4 µM).

**Q.** And the “Ratio CC50/IC50” value [4]?
**A.** Its value is 5.53.

**Q.** And the inhibition at 25 µM (Mycolicibacterium aurum [5])?
**A.** Its inhibition at 25 µM is 46.3%.

**Q.** What about the inhibition at 50 µM (Mycolicibacterium aurum [6]) of the same molecule?
**A.** The inhibition at 50 µM was 57.4%.

**Q.** What about the inhibition (Mycolicibacterium aurum [17]) of the same molecule?
**A.** Its inhibition is “inactive”.

**Q.** What about the inhibition (Mycolicibacterium aurum [18]) of the same molecule?
**A.** Its inhibition is “Active”.

**Q.** And the “inhibition (INH)” value (Mycolicibacterium aurum [19])?
**A.** Its value is “>=85%”.

**Q.** And the “inhibition (INH)” value (Mycolicibacterium aurum [20])?
**A.** Its value is “>=85%”.
